What all share (format): ADME, organism-based, Macaca mulatta
Data set [1] can be described thus: Drug level in normal rhesus monkey parietal cortex assessed as standard uptake value at 96.3 MBq, iv after 105 mins by microPET. The conditions noted are these: in vivo, 1.75 h.
Data set [2] in a line: Drug level in normal rhesus monkey thalamus assessed as standard uptake value at 96.3 MBq, iv after 10 mins by microPET. To be noted: in vivo.
Data set [3] is described as follows: Drug level in normal rhesus monkey thalamus assessed as standard uptake value at 96.3 MBq, iv after 47.5 mins by microPET. To be noted: in vivo.
A short description of data set [4]: Drug level in normal rhesus monkey cerebellum assessed as standard uptake value at 96.3 MBq, iv after 1.5 mins by microPET. The conditions noted are these: in vivo, 0.025 h. In outline:
(§1)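 One normal rhesus monkey, each tracer given iv via the vena saphena (81.2, 96.3 or 109.4 MBq), with 1 day between tracer injections. Dynamic brain μPET over 180 min used frames of 5 × 60 s, 5 × 120 s, 9 × 300 s and 12 × 600 s. Images were reconstructed by filtered back projection with a RAMP filter. Regional time-activity curves were expressed as SUV.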

A short description of data set [5]: Drug level in normal rhesus monkey pons assessed as standard uptake value at 96.3 MBq, iv after 12 mins by microPET. To be noted: in vivo, 0.2 h.
Data set [6] in a line: Drug level in normal rhesus monkey pons assessed as standard uptake value at 96.3 MBq, iv after 105 mins by microPET. To be noted: in vivo, 1.75 h.
Data set [7] can be described thus: Drug level in normal rhesus monkey cerebellum assessed as standard uptake value at 96.3 MBq, iv after 32.5 mins by microPET. The conditions noted are these: in vivo. In outline: as §1
Data set [8] is described as follows: Drug level in normal rhesus monkey cerebellum assessed as standard uptake value at 96.3 MBq, iv after 47.5 mins by microPET. The conditions noted are these: in vivo. The method, boiled down:
as §1

Data set [9] is described as follows: Drug level in normal rhesus monkey frontal cortex assessed as standard uptake value at 96.3 MBq, iv after 6 mins by microPET. To be noted: in vivo, 0.1 h.
Data set [10] in a line: Drug level in normal rhesus monkey white matter assessed as standard uptake value at 96.3 MBq, iv after 75 mins by microPET. The conditions noted are these: in vivo, 1.25 h.
The nature of data set [11]: Drug level in normal rhesus monkey parietal cortex assessed as standard uptake value at 81.2 MBq, iv after 57.5 mins by microPET. The conditions noted are these: in vivo.
Data set [12] can be described thus: Drug level in normal rhesus monkey white matter assessed as standard uptake value at 81.2 MBq, iv after 17.5 mins by microPET. The conditions noted are these: in vivo.
Data set [13] is described as follows: Drug level in normal rhesus monkey white matter assessed as standard uptake value at 81.2 MBq, iv after 42.5 mins by microPET. The conditions noted are these: in vivo.
A short description of data set [14]: Drug level in normal rhesus monkey white matter assessed as standard uptake value at 81.2 MBq, iv after 75 mins by microPET. To be noted: in vivo, 1.25 h.
Data set [15] in a line: Drug level in normal rhesus monkey white matter assessed as standard uptake value at 81.2 MBq, iv after 145 mins by microPET. The conditions noted are these: in vivo.
Data set [16] is described as follows: Drug level in normal rhesus monkey frontal cortex assessed as standard uptake value at 81.2 MBq, iv after 95 mins by microPET. To be noted: in vivo.
Data set [17] is described as follows: Drug level in normal rhesus monkey cerebellum assessed as standard uptake value at 81.2 MBq, iv after 47.5 mins by microPET. The conditions noted are these: in vivo. In outline:
as §1

The nature of data set [18]: Drug level in normal rhesus monkey cerebellum assessed as standard uptake value at 81.2 MBq, iv after 135 mins by microPET. To be noted: in vivo, 2.25 h. In outline: as §1
A short description of data set [19]: Drug level in normal rhesus monkey frontal cortex assessed as standard uptake value at 152.9 MBq, iv after 1.5 mins by microPET. The conditions noted are these: in vivo, 0.025 h. In outline:
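One normal rhesus monkey, tracer given iv via the vena saphena (152.9 MBq), with at least 1 day between tracer injections. Dynamic brain μPET over 90 min used frames of 5 × 60 s, 5 × 120 s, 9 × 300 s and 3 × 600 s. Images were reconstructed by filtered back projection with a RAMP filter. Regional time-activity curves were expressed as SUV.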

Data set [20] can be described thus: Drug level in normal rhesus monkey frontal cortex assessed as standard uptake value at 152.9 MBq, iv after 27.5 mins by microPET. To be noted: in vivo. In outline:
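Single normal rhesus monkey; tracer given iv via the vena saphena, 1 day apart from the other tracer injections. Dynamic μPET ran 90 min (5×60 s, 5×120 s, 9×300 s, 3×600 s). Images were reconstructed by filtered back projection with a RAMP filter. Regional time-activity curves were expressed as SUV.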

Data set [21] is described as follows: Drug level in normal rhesus monkey thalamus assessed as standard uptake value at 152.9 MBq, iv after 32.5 mins by microPET. To be noted: in vivo.
Data set [22] is described as follows: Drug level in normal rhesus monkey pons assessed as standard uptake value at 152.9 MBq, iv after 75 mins by microPET. The conditions noted are these: in vivo, 1.25 h.
A short description of data set [23]: Drug level in normal rhesus monkey parietal cortex assessed as standard uptake value at 152.9 MBq, iv after 6 mins by microPET. The conditions noted are these: in vivo, 0.1 h.
The nature of data set [24]: Drug level in normal rhesus monkey thalamus assessed as standard uptake value at 109.4 MBq, iv after 129 mins by microPET. To be noted: in vivo, 2.15 h.
Data set [25] can be described thus: Drug level in normal rhesus monkey pons assessed as standard uptake value at 109.4 MBq, iv after 0.375 mins by microPET. To be noted: in vivo, 22 s.
The nature of data set [26]: Drug level in normal rhesus monkey pons assessed as standard uptake value at 109.4 MBq, iv after 75 mins by microPET. The conditions noted are these: in vivo, 1.25 h.
Data set [27] in a line: Drug level in normal rhesus monkey cerebellum assessed as standard uptake value at 109.4 MBq, iv after 22.5 mins by microPET. To be noted: in vivo, 0.375 h. The method, boiled down: (§2)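 One normal rhesus monkey received each tracer via the vena saphena, with 1 day between injections. Dynamic μPET ran 180 min for 18F tracers (5×60 s, 5×120 s, 9×300 s, 12×600 s) and 90 min for the 11C tracer (5×60 s, 5×120 s, 9×300 s, 3×600 s). Filtered back-projection reconstruction (RAMP filter) was used. Time-activity curves were drawn to give regional SUV.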

Data set [28] is described as follows: Drug level in normal rhesus monkey cerebellum assessed as standard uptake value at 109.4 MBq, iv after 52.5 mins by microPET. To be noted: in vivo, 0.875 h. The method, boiled down: as §2
A short description of data set [29]: Drug level in normal rhesus monkey cerebellum assessed as standard uptake value at 109.4 MBq, iv after 93 mins by microPET. To be noted: in vivo, 1.55 h.
The nature of data set [30]: Drug level in normal rhesus monkey cerebellum assessed as standard uptake value at 109.4 MBq, iv after 129 mins by microPET. To be noted: in vivo, 2.15 h.
Data set [31] is described as follows: Drug level in normal rhesus monkey frontal cortex assessed as standard uptake value at 109.4 MBq, iv after 0.125 mins by microPET. The conditions noted are these: in vivo, 7 s.
A short description of data set [32]: Drug level in normal rhesus monkey thalamus assessed as standard uptake value at 109.4 MBq, iv after 47.5 mins by microPET. To be noted: in vivo.
Data set [33] is described as follows: Drug level in normal rhesus monkey cerebellum assessed as standard uptake value at 109.4 MBq, iv after 0.875 mins by microPET. To be noted: in vivo, 52 s.
Data set [34] is described as follows: Drug level in normal rhesus monkey white matter assessed as standard uptake value at 109.4 MBq, iv after 0.375 mins by microPET. The conditions noted are these: in vivo, 22 s.
Data set [35] in a line: Drug level in normal rhesus monkey parietal cortex assessed as standard uptake value at 109.4 MBq, iv after 52.5 mins by microPET. To be noted: in vivo, 0.875 h.

From ChEMBL document CHEMBL1154674, “Synthesis and evaluation of three 18F-labeled aminophenylbenzothiazoles as amyloid imaging agents” (J Med Chem, 2009) come the findings set out here.

`CN(C)c1ccc2nc(-c3ccc([18F])cc3)sc2c1`: the SUV in [1] came out at 1.35; in [2], 2.12; in [3], 2.25; in data set [4] it was 1.17; in data set [5], 1.55; in data set [6], 1.72. Besides, the SUV in data set [7] worked out at 1.46; in [8], 1.23; in data set [9], 1.97; in data set [10], 1.5.
Regarding `CNc1ccc2nc(-c3ccc([18F])cc3)sc2c1`, the SUV in data set [11] is on record as 3.575; in data set [12] it was 3.647; in data set [13] it was 3.757; in data set [14], 3.823; in data set [15], 3.888; in data set [16] it was 4.745. Moreover, the SUV was found to be 1.883 in [17] and 1.594 in [18].
Turning to `[11CH3]Nc1ccc(-c2nc3ccc(O)cc3s2)cc1` [PITTSBURGH COMPOUND B], the SUV in data set [19] amounted to 0.478; in data set [20] it was 1.215; in data set [21] it was 1.517; in data set [22] it was 0.834; in data set [23] it was 2.16.
As for `Nc1ccc2nc(-c3ccc([18F])cc3)sc2c1`, the SUV in data set [24] amounted to 4.43; in data set [25] it was 0.4; in [26] it was 4.79; in data set [27] it was 4.4; in data set [28], 3.38; in [29] it was 2.52. The SUV in data set [30] is 2.36; in [31] it was -0.06; in [32], 5.56; in [33], 3.51; in data set [34], -0.01; in data set [35], 4.38.
